{"source": "paper PMC4931879", "about": "(The Journal of Pharmacology and Experimental Therapeutics, 2016)", "key": {"[1]": {"tested_on": "Aβ1-42 levels in cerebrospinal fluid", "details": "clinical trials, even at high doses; ref Galasko et al., 2007; cited from earlier work"}, "[2]": {"tested_on": "Aβ1-42, Aβ1-40, Aβ1-38 and Aβ1-37 in H4-APPsw cell cultures", "type": "cell-based", "details": "overnight", "outline": "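H4-APPsw cultures incubated overnight with test compound at 0.46 to 333 nM, with 0.1% DMSO vehicle and a γ-secretase inhibitor reference at 1 μM. Aβ1-42, Aβ1-40, Aβ1-38 and Aβ1-37 were measured by Meso Scale 4-plex immunoassay. Concentrations came from on-plate synthetic-peptide calibration curves (quadratic fit), in pM corrected for dilution. Two replicate wells, standard error shown.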"}, "[3]": {"tested_on": "Aβx-42 in H4-APPsw cell cultures", "assay": "Automated multiplex HTRF assay, Aβx-42 in H4-APPsw cell cultures", "type": "cell-based", "outline": "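H4-APPsw cultures treated overnight, 1 pM to 50 μM. Aβx-42 and Aβ1-x were read together in an automated HTRF multiplex; the Aβx-42 detection pairing includes monoclonal 4G8. Concentrations came from synthetic-peptide calibration curves (quadratic fit). Seven independent assays; IC50 for Aβx-42 and maximum percent inhibition for Aβ1-x, given with standard deviations.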"}, "CSF Aβ peptides [4]": {"tested_on": "CSF Aβ peptides", "assay": "CSF Aβ peptides in monkeys after single intravenous doses", "type": "in vivo, cynomolgus monkeys", "details": "monkey"}, "[5]": {"assay": "Plasma exposure in monkeys after single intravenous doses", "type": "in vivo, cynomolgus monkeys", "details": "monkey, intravenous 5 or 15 mg/kg", "outline": "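Crossover in four lumbar-catheterized male cynomolgus monkeys given IV 5 or 15 mg/kg or vehicle. Blood drawn at 1, 2, 3, 4, 5 and 30 min and at 1, 2, 4, 7, 10, 24 and 48 h. Samples kept on ice and centrifuged at 2880 × g for 10 min; plasma kept for compound levels.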"}, "[6]": {"assay": "14-day daily oral dose safety assessment in rats", "type": "in vivo", "details": "for AUC at 14 days: rat, in vivo, po, 100 mg/kg", "outline": "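Safety study in male and female rats given daily oral doses of 10, 30 or 100 mg/kg for 14 days; plasma AUC determined on day 14.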"}, "Notch3": {"tested_on": "Notch3", "assay": "Cell-based transcriptional reporter assay, Notch3", "details": "read-out: Notch3 IC50"}, "Notch1": {"tested_on": "Notch1", "assay": "Cell-based transcriptional reporter assay, Notch1", "details": "read-out: Notch1 IC50"}, "[7]": {"assay": "Plasma exposure in rats after single intravenous doses", "type": "in vivo, Sprague-Dawley rats", "details": "rat, intravenous 1, 5, 10 mg/kg", "outline": "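Same IV rat study: fasted females, 1, 5 or 10 mg/kg in PEG400/ethanol/Solutol, n = 4 per time point from 10 min to 24 h. Blood taken by cardiac puncture into EDTA for plasma. Plasma deproteinized and extracted with acetonitrile, then analysed by UPLC-MS/MS (C18 column at 60°C); quantitation range 10–5000 nM.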"}, "[8]": {"tested_on": "Aβ1-42 in H4-APPsw cell cultures", "assay": "Aβ1-42 immunoassay", "type": "cell-based", "details": "read-out: Aβ1-42 IC50", "outline": "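Overnight exposure of H4-APPsw cultures, 10 pM to 10 μM. Aβ1-42 and Aβ1-40 were measured in parallel from the same cultures by automated HTRF immunoassays. Concentrations came from synthetic-peptide calibration curves (quadratic fit). Three independent assays; IC50 given with standard deviation.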"}, "[9]": {"assay": "Distribution into rat brain after oral administration", "type": "in vivo, rats", "details": "10 mg/kg oral", "outline": "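Rats dosed orally at 10 mg/kg in PEG400/Solutol/TPGS (90:5:5 w/w/w). n = 3 per time point, sampled at 1, 4, 8 and 24 h. Jugular blood collected into EDTA and centrifuged at 4°C (1500–2000 × g). Brain blotted, weighed and homogenized in 4 volumes of PBS; cerebellum analysed. Samples stored at −20°C, then LC-MS/MS. Brain-to-plasma ratios per time point and brain/plasma AUC ratio.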"}, "[10]": {"tested_on": "Aβ peptides in H4-APPsw cell cultures", "type": "cell-based", "details": "overnight, 100 nM", "outline": "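H4-APPsw cultures incubated overnight with 0.1% DMSO or test compound at 100 nM. Aβ peptides were immunoprecipitated and analysed by MALDI mass spectrometry. Peaks were assigned by expected mass, referenced to an equimolar mix of synthetic peptides including [14N]Aβ1-40.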"}, "[11]": {"tested_on": "Aβ1-x in H4-APPsw cell cultures", "assay": "Automated multiplex HTRF assay, Aβ1-x in H4-APPsw cell cultures", "type": "cell-based", "details": "read-out: Aβ1-x maximum inhibition, H4-APPsw cell cultures, overnight, at 50 μM; ± standard deviation"}, "CSF Aβ peptides [12]": {"tested_on": "CSF Aβ peptides", "assay": "CSF Aβ peptides in dogs after single oral doses", "type": "in vivo, beagle dogs", "details": "dog", "outline": "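Male beagles, about 1 year old, 8–11 kg, with indwelling lumbar catheters; CSF sampled while conscious and lightly restrained. Fasted 16 h before dosing, fed 4 h after. Four dogs in a randomized crossover with 1-week washout: oral 2, 5 or 30 mg/kg or vehicle. CSF taken predose and up to 72 h, spun at 1330 × g for 10 min at 4°C. Aβ1-42/40/38/37 measured by Meso Scale 4-plex; the four were also summed.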"}, "brain Aβ peptides": {"tested_on": "brain Aβ peptides", "assay": "Brain Aβ peptides in rats after single intravenous doses", "type": "in vivo, Sprague-Dawley rats", "details": "rat", "outline": "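Female Sprague-Dawley rats, 10–12 weeks old, fasted from 16 h before to 4 h after dosing. Given IV 1, 5 or 10 mg/kg or vehicle (PEG400/ethanol/Solutol HS 15, 93:5:2 w/w/w; 1.5 ml/kg) in randomized order. n = 4 per time point, killed by CO2 at 10 min, 30 min, and 1, 3, 7, 12 and 24 h. Brain without cerebellum frozen in liquid nitrogen. Aβ1-42/40/38/37 measured by singleplex ELISAs; Aβ1-x by 4G8/252Q6-HRP ELISA; compared with vehicle.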"}, "[13]": {"tested_on": "amyloid-β precursor protein C-terminal fragment", "assay": "APP C-terminal fragment accumulation in rat brain", "type": "in vivo, rats", "details": "30 mg/kg oral, 8 or 12 hours"}, "CSF Aβ peptides [14]": {"tested_on": "CSF Aβ peptides", "assay": "CSF Aβ peptides in healthy human subjects after a single 900-mg oral dose", "type": "in vivo", "outline": "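Placebo-controlled, double-blind single-dose panel of 15 healthy young men and women of non-child-bearing potential. Single 900-mg oral dose or placebo, given fasted. CSF collected via indwelling lumbar catheter at −1, 0, 2, 4, 6, 8, 12, 15, 18 and 24 h. Aβ1-42/40/38 measured by Meso Scale 3-plex; Aβ1-37 by 26D6/Aβ1-37-selective polyclonal ELISA; Aβ1-x by 4G8/26D6-HRP ELISA.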"}, "Aβ1-42": {"tested_on": "Aβ1-42", "assay": "PK/PD across species: Aβ1-42 trough versus plasma exposure", "type": "in vivo", "details": "nonlinear fit of the entire data set: rat, dog, monkey, human", "outline": "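CSF Aβ1-42 trough (lowest level after dosing) plotted against plasma AUC and Cmax. Values were per individual human subject and per dose in individual dogs and monkeys. Rats used group means, with troughs for both brain and CSF, drawn from the IV study plus two further time courses. A nonlinear fit of the pooled data gave the exposure at 50% inhibition.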"}, "[15]": {"details": "intravenous, 12–24 hours after the 30-mg/kg dose (so in the source)"}, "[16]": {"details": "30 mg/kg oral, 24 hours after dose"}, "[17]": {"details": "single intravenous dose 1, 5 or 10 mg/kg"}}, "data": [{"smiles": "CC(C(=O)O)c1ccc(-c2ccccc2)c(F)c1", "note": "(stereo not drawn) [flurbiprofen]", "values": [{"measurement": "Effect on Aβ1-42 levels in cerebrospinal fluid", "setting": "[1]", "result": "no effect"}]}, {"smiles": "C[C@H](c1ccc(F)cc1CCCC(=O)O)N(c1cc(F)ccc1F)S(=O)(=O)c1ccc(Cl)cc1", "note": "[BMS-299897, (R)-4-(2-(1-((4-chloro-N-(2,5-difluorophenyl)phenyl)sulfonamido)ethyl)-5-fluorophenyl)butanoic acid, reference compound]", "values": [{"measurement": "Effect on production of Aβ1-42, Aβ1-40, Aβ1-38 and Aβ1-37", "setting": "[2]; 1 μM", "result": "inhibited production of all four Aβ peptides"}, {"measurement": "Reduction of Aβx-42 versus Aβ1-x in the multiplex assays (relative potency)", "setting": "[3]; H4-APPsw cell cultures, overnight, 1 pM to 50 μM", "result": "approximately equal potency"}]}, {"smiles": "Cc1ncn(-c2ccc3cc2OC/C=C\\CNc2nc(nc4c2CC[C@H]4c2ccc(Cl)cc2F)N3)n1", "note": "[BMS-986133, (S,Z)-17-(4-chloro-2-fluorophenyl)-34-(3-methyl-1H-1,2,4-triazol-1-yl)-16,17-dihydro-15H-4-oxa-2,9-diaza-1(2,4)-cyclopenta[d]pyrimidina-3(1,3)-benzenacyclononaphan-6-ene]", "values": [{"measurement": "Effect on CSF Aβ1-x or the sum of the four Aβ peptides", "setting": "CSF Aβ peptides [4]; intravenous 5 or 15 mg/kg", "result": "little, if any, effect"}, {"measurement": "CSF Aβ1-40 maximum reduction", "setting": "CSF Aβ peptides [4]; [15]", "result": "ca. 75%"}, {"measurement": "CSF Aβ1-42 maximum reduction", "setting": "CSF Aβ peptides [4]; [15]", "result": "ca. 75%"}, {"measurement": "Concentrations in blood plasma, dose proportionality", "setting": "[5]", "result": "dose-proportional"}]}, {"smiles": "CNc1nc(Nc2ccc(-n3cnc(C)n3)c(OC)c2)nc2c1CC[C@H]2c1ccc(F)cc1", "note": "[BMS-932481, (S)-7-(4-fluorophenyl)-N2-(3-methoxy-4-(3-methyl-1H-1,2,4-triazol-1-yl)phenyl)-N4-methyl-6,7-dihydro-5H-cyclopenta[d]pyrimidine-2,4-diamine]", "values": [{"measurement": "AUC at 14 days", "setting": "[6]; female", "result": 508, "unit": "µM·h"}, {"measurement": "AUC at 14 days", "setting": "[6]; male", "result": 892, "unit": "µM·h"}, {"measurement": "Histologic changes suggestive of Notch inhibition", "setting": "[6]; rat, 10, 30 or 100 mg/kg daily oral for 14 days, any dose level", "result": "no histologic changes suggestive of Notch inhibition"}, {"measurement": "Effect on the overall level of Aβ", "setting": "[2]; 0.46 to 333 nM", "result": "little if any effect"}, {"measurement": "IC50", "setting": "Notch3", "result": "~1000", "unit": "nM"}, {"measurement": "IC50", "setting": "[3]; read-out: Aβx-42 IC50", "result": 5.5, "unit": "nM"}, {"measurement": "IC50", "setting": "Notch1", "result": "~1000", "unit": "nM"}, {"measurement": "Concentrations in blood plasma, dose proportionality", "setting": "[7]", "result": "dose-proportional"}, {"measurement": "IC50", "setting": "[8]", "result": 6.6, "unit": "nM"}, {"measurement": "Brain penetration", "setting": "[9]", "result": "moderate brain penetration"}, {"measurement": "Aβ1-42 and Aβ1-40 detected by IP-MALDI mass spectroscopy", "setting": "[10]", "result": "no Aβ1-42 or Aβ1-40 was detected"}, {"measurement": "inhibition at 50 µM", "setting": "[11]", "result": "≤ 30", "unit": "%"}, {"measurement": "CSF Aβ1-37 maximal increase", "setting": "CSF Aβ peptides [12]; 30 mg/kg oral", "result": 5, "unit": "fold"}, {"measurement": "CSF Aβ1-40 maximum reduction", "setting": "CSF Aβ peptides [12]; [16]", "result": "ca. 65%"}, {"measurement": "CSF Aβ1-42 maximum reduction", "setting": "CSF Aβ peptides [12]; [16]", "result": "ca. 65%"}, {"measurement": "Effect on the sum of the four CSF Aβ peptides", "setting": "CSF Aβ peptides [12]; oral 2, 5 or 30 mg/kg", "result": "little, if any, effect"}, {"measurement": "Sum of brain Aβ1-42, Aβ1-40, Aβ1-38 and Aβ1-37 concentrations, change", "setting": "brain Aβ peptides; intravenous 1, 5 or 10 mg/kg", "result": "no significant changes"}, {"measurement": "Brain Aβ1-x change", "setting": "brain Aβ peptides; intravenous, any dose or time point", "result": "no significant changes"}, {"measurement": "Brain Aβ1-37 maximal increase", "setting": "brain Aβ peptides; [17]", "result": "ca. 6 fold"}, {"measurement": "Brain Aβ1-38 maximal increase", "setting": "brain Aβ peptides; [17]", "result": "ca. 2 fold"}, {"measurement": "Brain Aβ1-40 maximum reduction relative to vehicle-treated rats", "setting": "brain Aβ peptides; [17]", "result": "about 75%"}, {"measurement": "Brain Aβ1-42 maximum reduction relative to vehicle-treated rats", "setting": "brain Aβ peptides; [17]", "result": "about 75%"}, {"measurement": "Effect on APP C-terminal fragment accumulation in brain", "setting": "[13]", "result": "no effect"}, {"measurement": "CSF Aβ1-37 increase", "setting": "CSF Aβ peptides [14]", "result": "ca. 12 fold"}, {"measurement": "CSF Aβ1-40 change", "setting": "CSF Aβ peptides [14]", "result": "decrease"}, {"measurement": "CSF Aβ1-42, level relative to predose", "setting": "CSF Aβ peptides [14]; after 24 hours", "result": "50 % of predose levels"}, {"measurement": "CSF Aβ1-38 increase", "setting": "CSF Aβ peptides [14]; gradual increase", "result": "about 2 fold"}, {"measurement": "CSF Aβ1-x transient increase", "setting": "CSF Aβ peptides [14]; the same increase in the placebo group", "result": "approximately 40%"}, {"measurement": "Plasma AUC at 50% inhibition (Aβ1-42 trough)", "setting": "Aβ1-42", "result": 11, "unit": "μM⋅h"}]}]}
